EBNA-1 inhibitor: blocks EBNA-1 binding to DNA; inhibition, % at 14.8 µM; actives 0.34% (n = 300,000); AID 1950; EBNA-1 DNA binding, fluorescence polarization; in the data active = inhibition above about 28%
NS3 helicase inh: blocks Hepatitis C virus NS3 helicase unwinding. NS3 helicase DNA unwinding, Cy5 molecular beacon fluorescence. actives 0.56% (n = 290,000). inhibition, % at 10.9 µM;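 active = inhibition above the mean of all tested compounds plus 3 SD, set per campaign, cut at about 35% in these data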
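Assay system – hepatitis C virus NS3 helicase domain fragment enzyme · Buffer or medium – MOPS pH 6.5, MgCl2, DTT, Tween20, BSA · Reagent – Cy5/quencher beacon DNA duplex and ATP to start · Compound – single 10.9 µM dose · Timing – 1 h at 25 °C · Technique – Cy5 beacon fluorescence read at start and 1 h · Measure – % inhibition of unwinding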
PfM18AAP inh: blocks P. falciparum M18 aspartyl aminopeptidase. recombinant PfM18AAP, H-Glu-NHMec fluorogenic cleavage. inhibition, % at 7.35 µM. actives 1.2% (n = 290,000);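 active = inhibition above the campaign mean inhibition over all tested compounds plus 3 SD, cut at about 28% in these data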
HCV core dimer: blocks dimerization of HCV core protein. TR-FRET GST/Flag-core106 dimerization, 1536-well. actives 0.33% (n = 300,000). AID 1899. inhibition, % at 5 µM;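 active = inhibition above the mean of all tested compounds plus 3 SD, set per screening campaign, cut at about 45% in these data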
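System – GST-tagged and Flag-tagged HCV core protein residues 1-106 · Repeats – one well for each compound · Technique – TR-FRET 671 and 617 nm emission · Doses – one concentration, 5 µM, in 0.5% DMSO · Times – 4 h, 22.5 °C incubation · Also added – Eu donor and XL665 acceptor anti-tag antibodies · Measure – percent inhibition of core106 dimerization signal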
ALR inh: blocks human ALR sulfhydryl oxidase activity | P55789 | purified ALR, DTT oxidation, H2O2 HRP-luminol luminescence | inhibition, % (no concentration beside the values) | actives 3.8% (n = 290,000) | AID 485317;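 active = mean replicate inhibition above about 79%, with every replicate also reaching it, limit read from the data; inconclusive = only one of the two criteria met; inactive = mean below limit and not every replicate reaching it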
Target sequence (P55789 whole entry, looked up): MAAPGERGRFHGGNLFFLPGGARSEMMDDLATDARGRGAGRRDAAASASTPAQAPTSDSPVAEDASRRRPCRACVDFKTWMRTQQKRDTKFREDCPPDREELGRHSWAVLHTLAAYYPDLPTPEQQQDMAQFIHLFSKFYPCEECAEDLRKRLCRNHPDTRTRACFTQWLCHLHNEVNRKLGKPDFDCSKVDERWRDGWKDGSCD
ZTA counter: blocks Epstein-Barr virus ZTA, an EBNA-1 counter-screen; P03206; ZTA-DNA binding, fluorescence polarization; inhibition, % at 11 µM; actives 0.15% (n = 320,000); in the data active = inhibition above about 33%
Target sequence (P03206 whole entry, looked up): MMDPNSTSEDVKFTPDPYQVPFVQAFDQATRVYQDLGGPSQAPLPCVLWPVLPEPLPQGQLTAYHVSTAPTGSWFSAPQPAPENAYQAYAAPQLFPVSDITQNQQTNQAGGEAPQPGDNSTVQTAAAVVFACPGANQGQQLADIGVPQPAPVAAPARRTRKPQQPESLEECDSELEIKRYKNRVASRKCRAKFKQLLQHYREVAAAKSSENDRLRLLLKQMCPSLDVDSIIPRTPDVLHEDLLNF
EBNA-1 confirm: EBNA-1 (EBV) inhibition, confirmation. shares compounds with EBNA-1 inhibitor. Recombinant EBNA-1 DBD, Cy5-DNA fluorescence polarization. inhibition, % at 14.8 µM. actives 35% (n = 830);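 active = mean inhibition across replicates above a set limit taken from the earlier primary screen, cut at about 28% in these data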
ZTA counter trip: counter-screen for EBNA-1 inhibitors: Epstein-Barr virus ZTA inhibitors, triplicate. shares compounds with EBNA-1 inhibitor. Zta-ZRE DNA binding, Cy5 fluorescence polarization. inhibition, % at 11.1 µM. 830 tested, under 10 active. AID 2328;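 active = mean inhibition over triplicates above a set limit taken from the primary EBNA-1 screen, cut at about 37% in these data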;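 also: purified full length Zta protein with Cy5 labeled ZRE DNA probe; inhibitors lower polarization by freeing the labeled DNA probe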
Zta DNA confirm: EBV ZTA DNA binding inhibition, confirmation | shares compounds with ZTA counter | Zta-ZRE DNA binding, fluorescence polarization | inhibition, % at 11.1 µM | actives 30% (n = 320);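 active = mean inhibition across triplicate runs above the hit threshold derived for the original primary screen, cut at about 33% in these data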
EBNA1 counter: EBNA-1 DNA binding inhibition, counter-screen for ZTA; shares compounds with ZTA counter; fluorescence polarization; inhibition, % at 14.8 µM; 320 tested, under 10 active; call rule not given here
Numbers stand for hits; . = inactive; ? = inconclusive; / = no result given; + = active, no number. Only some compounds are listed: those with a hit (about 5.2% of all), similar ones and a draw of the others.

SMILES	EBNA-1 inhibitor	NS3 helicase inh	PfM18AAP inh	HCV core dimer	ALR inh	ZTA counter	Zta DNA confirm	EBNA1 counter	others
Cc1cc(C(F)(F)F)c(C#N)c(SCC(=O)Nc2nc3ccccc3s2)n1	.	.	.	.	/	.	/	/
CCOC(=O)Nc1ccc2c(COC(=O)CN(C)S(=O)(=O)c3ccc(C)cc3)cc(=O)oc2c1	56	/	/	.	.	.	/	/	EBNA-1 confirm=.;ZTA counter trip=.
O=C(Cc1cccc2ccccc12)NCC(=O)N1CCN(Cc2cccc(C(F)(F)F)c2)CC1	/	/	/	/	/	.	/	/
CCOc1ccc(Nc2nnc(SCc3nc4ccccc4c(=O)[nH]3)s2)cc1	37.9	.	.	.	.	.	/	/	EBNA-1 confirm=51.9;ZTA counter trip=.
CCOC(=O)c1cnc(SCc2cccc3ccccc23)nc1N	105	.	.	.	.	.	/	/	EBNA-1 confirm=.;ZTA counter trip=.
O=c1[nH]c(/C=C/c2ccc(Cl)cc2Cl)c([N+](=O)[O-])c(=O)[nH]1	.	.	.	.	97	55	53	.
COc1cc(NS(=O)(=O)c2ccc(NC(=S)NC(=O)C3CCCC3)cc2)nc(OC)n1	.	.	.	.	.	.	/	/
O=C(NNC(=O)C1CCN(S(=O)(=O)c2ccc(Cl)cc2)CC1)c1ccc(S(=O)(=O)N2CCCCC2)cc1	31.3	.	.	.	.	.	/	/	EBNA-1 confirm=.;ZTA counter trip=.
Cc1cc(N2CCN(CC(O)C(F)(F)F)CC2)c2ccccc2n1 (centres undefined)	+	.	.	.	.	.	/	/	EBNA-1 confirm=.;ZTA counter trip=.
C#CCOCCOCCOCCNc1nc(N2CCN(C(=O)CCCCCCCCCCNC(=O)[C@@H](CCSC)n3cc(CCO)nn3)CC2)nc(N2CCN(C(=O)CCCCCCCCCCNC(=O)[C@H]([C@@H](C)CC)n3cc(CCCCN=C(N)N)nn3)CC2)n1	.	/	/	.	.	121	59	.
COc1cc(C2Nc3cccc4cccc(c34)N2)cc(OC)c1OC(C)=O	.	.	.	.	.	.	/	/
O=C1c2ccccc2-c2onc3ccc(NCCCn4ccnc4)c1c23	.	.	.	.	?	49	.	.
NS(=O)(=O)c1ccc(NC(=S)NCC2CCCO2)cc1 (centres undefined)	.	.	.	.	.	.	/	/
CCc1nnc(NC(=O)CSc2nc3ccc(OC)cc3[nH]2)s1	.	.	.	.	.	.	/	/
C#CCOCCOCCOCCNc1nc(N2CCN(C(=O)CCCCCCCCCCNC(=O)[C@H](CCCCN)n3cc(CCCC(=O)O)nn3)CC2)nc(N2CCN(C(=O)CCCCCCCCCCNC(=O)[C@H](CCCN=C(N)N)n3cc(C[C@@H](C)CC)nn3)CC2)n1	.	/	/	.	.	48	.	.
COc1cc(O)c2c(c1)OC(c1ccc(O)cc1)CC2=O (centres undefined)	.	.	.	.	.	34	.	.
C#CCOCCOCCOCCNc1nc(N2CCN(C(=O)C([C@@H](C)CC)n3cc(C(N)CC(C)C)nn3)CC2)nc(N2CCN(C(=O)[C@H](CCC(=O)O)n3cc(C(N)[C@H](C)CC)nn3)CC2)n1 (some centres undefined)	.	.	.	.	.	58	.	.
Cc1ccc([N+](=O)[O-])cc1NC(=O)C1CCN(S(C)(=O)=O)CC1	.	.	.	.	.	49	.	.
Cn1c(=O)n(C)c2cc(NC(=O)Cc3ccccc3[N+](=O)[O-])ccc21	.	.	.	.	.	.	/	/
CCOC(=O)c1ccc(S(=O)(=O)N2CCN(CC(O)COc3ccc(C#N)cc3)CC2)cc1 (centres undefined)	.	.	.	.	.	.	/	/
COC(=O)C1=C(N)N(c2ccccc2C(F)(F)F)C2=C(C(=O)CCC2)C1c1ccc2c(c1)OCO2 (centres undefined)	31	.	.	.	.	.	/	/	EBNA-1 confirm=.;ZTA counter trip=.
COc1ccc(/C=N/n2cnc3c([nH]c4ccccc43)c2=O)cc1CO	29	.	.	.	/	.	/	/	EBNA-1 confirm=.;ZTA counter trip=.
CCOc1ccc2nc(SC3CC(=O)N(c4ccccc4)C3=O)sc2c1 (centres undefined)	33	.	.	.	.	.	/	/	EBNA-1 confirm=.;ZTA counter trip=.
C/C(=N\NC(=S)NCCc1ccccc1)c1ccc(C)cc1	.	.	.	.	.	.	/	/
Cc1cccc(CS(=O)(=O)Cc2ccc(C(=O)NC3CCCCCC3)o2)c1	.	.	.	.	.	.	/	/
SMILES	EBNA-1 inhibitor	NS3 helicase inh	PfM18AAP inh	HCV core dimer	ALR inh	ZTA counter	Zta DNA confirm	EBNA1 counter	others
Cc1cccc(N(CC(=O)N/N=C/c2ccc(C(=O)O)cc2)S(=O)(=O)c2ccccc2)c1C	.	/	/	.	.	.	/	/
Cc1c(N=C/C=C/c2ccccc2)c(=O)n(-c2ccccc2)n1C	.	.	.	.	.	.	/	/
Cc1ccc(S(=O)(=O)/N=C(\N)Nc2nc(C)c3ccc(C)cc3n2)cc1	36.9	.	.	.	.	.	/	/	EBNA-1 confirm=.;ZTA counter trip=.
COc1ccc(Cl)cc1C(=O)Nc1cccc(-c2ccc3nncn3n2)c1	.	.	.	.	.	92	118	.
CCC(C(=O)NCCCN1CC(C)CC(C)C1)n1nc(C)c2sc3ccccc3c2c1=O (centres undefined)	.	.	.	.	.	.	/	/
CCCC1Cc2nc(Cl)c(C#N)cc2CO1 (centres undefined)	.	.	.	.	.	.	/	/
COc1ccc(-c2cn[nH]c2-c2ccc(OCC(=O)NN)cc2O)cc1OC	.	.	.	.	.	.	/	/
CS(=O)(=O)N1CCC(C(=O)NCCN2CCN(Cc3ccccc3)CC2)CC1	.	.	.	.	/	.	/	/
CC(C)OC(=O)c1cc(NC(=S)Nc2ccc([N+](=O)[O-])cc2)cc(C(=O)OC(C)C)c1	.	.	.	.	.	52	.	.
CCOc1ccc2c(=O)c(Oc3ccccc3)c(C)oc2c1	.	.	.	.	.	139	.	.
CCCOc1ccc(C(=O)OCC(=O)c2c(N)n(C)c(=O)n(C)c2=O)cc1OCC	.	.	.	.	.	.	/	/
O=C(CSc1n[nH]c(-c2ccco2)n1)Nc1sc2c(c1C(=O)Nc1ccccc1)CCCC2	36.3	.	.	.	97.9	.	/	/	EBNA-1 confirm=.;ZTA counter trip=.
CC1=CC(=C(C#N)C#N)C=C(C)N1CCN1CCN(C(=O)Nc2ccc(Cl)c(Cl)c2)CC1	76	.	.	.	.	.	/	/	EBNA-1 confirm=65;ZTA counter trip=.
COc1ccc(C)cc1NC(=O)CSc1ccc(-c2ccco2)nn1	.	.	.	.	.	.	/	/
